Results reported in ChEMBL document CHEMBL2384985 (Bioorg Med Chem Lett, 2013).
Activity calls are given as the source filed them. No cut-off for these calls is given here.

What was measured:
Embryonic stem cell [1] = assay: Induction of cardiomyogenic activity in human embryonic stem cells assessed as cardiomyocyte yield at 5 to 100 uM measured on day 15 by FACS analysis; format: functional, cell-based
How it was run: (§1)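 Nkx2.5eGFP/w transgenic hESC line (eGFP driven by cardiac progenitor marker Nkx2.5). Compound present from Day 0, the day of embryoid body formation, to Day 8. On Day 15 EBs were dissociated to single cells for FACS. Nkx2.5 was read as GFP expression, and α-MHC by MF20 primary antibody with FITC-conjugated secondary.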

[2] = Reduction of cardiomyogenic activity in human embryonic stem cells assessed as cardiomyocyte yield at 5 uM measured on day 15 by FACS analysis relative to control; format: functional, Embryonic stem cell; how it was run: as §1
Embryonic stem cell [3] = assay: Induction of cardiomyogenic activity in human embryonic stem cells assessed as cell growth at 5 uM measured on day 15 by FACS analysis; format: functional, cell-based
Embryonic stem cell [4] = assay: Induction of cardiomyogenic activity in human embryonic stem cells assessed as cardiomyocyte yield at 2 to 5 uM measured on day 15 by FACS analysis; format: functional, cell-based; how it was run: as §1
[5] = (§2) Induction of cardiomyogenic activity in human embryonic stem cells assessed as cardiomyocyte yield at 5 uM measured on day 15 by FACS analysis relative to control; format: functional, Embryonic stem cell; how it was run: as §1
Embryonic stem cell [6] = assay: Induction of cardiomyogenic activity in human embryonic stem cells assessed as cardiomyocyte yield at 1 to 5 uM measured on day 15 by FACS analysis; format: functional, cell-based; how it was run: as §1
Embryonic stem cell [7] = assay: Induction of cardiomyogenic activity in human embryonic stem cells assessed as cardiomyocyte yield at 5 to 15 uM measured on day 15 by FACS analysis; format: functional, cell-based; how it was run: as §1
Embryonic stem cell [8] = assay: as §2; format: functional; how it was run: as §1

SMILES: C[S+]([O-])c1ccc(-c2nc(-c3ccc(F)cc3)c(C3=CCOCC3)[nH]2)cc1 (stereo not given)
- Activity (Embryonic stem cell [1]): inactive
- Ratio [2]: 2

SMILES: C[S+]([O-])c1ccc(-c2nc(-c3ccc(F)cc3)c(-c3ccncc3)[nH]2)cc1 (stereo not given)
- Activity (Embryonic stem cell [3]): Active

SMILES: Cc1cccc(-c2nc(-c3ccc(O)cc3)[nH]c2-c2ccncc2)c1
- Activity (Embryonic stem cell [4]): inactive

SMILES: Cc1cccc(-c2nc(-c3ccc([S+](C)[O-])cc3)[nH]c2-c2ccncc2)c1 (stereo not given)
- Activity (Embryonic stem cell [3]): Active
- Ratio [5]: 5

SMILES: Cc1cccc(-c2nc(-c3c(F)cccc3F)[nH]c2-c2ccncc2)c1
- Activity (Embryonic stem cell [6]): inactive

SMILES: Cc1cccc(-c2nc(-c3ccc([S+](C)[O-])cc3)[nH]c2C2=CCOCC2)c1 (stereo not given)
- Activity (Embryonic stem cell [7]): inactive
- Activity (Embryonic stem cell [8]): Active

SMILES: Cc1cccc(-c2nc(-c3ccccc3F)[nH]c2-c2ccncc2)c1
- Activity (Embryonic stem cell [6]): inactive
